Screening data: PubChem, several laboratories
Most compounds without a hit are left out; they make up all but 1.9% or so of the library.
Runt-CBFb FRET: inhibitors of RUNX1 Runt–CBFb binding, primary screen, biochemical, FRET, Cerulean-Runt, Venus-CBFb, uHTS; Cerulean-Runt/Venus-CBFb FRET ratio 530/480, 1 h; inhibition, % at 20 µM; hit rate 0.46% among 220,000; AID 1496, 2009;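 active means inhibition over about 50% at 20 µM in the single-dose screen, limit read from the data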;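 further: 0% = DMSO wells and 100% = excess unlabeled CBFb competitor control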
Target sequence (Q01196 whole entry, looked up): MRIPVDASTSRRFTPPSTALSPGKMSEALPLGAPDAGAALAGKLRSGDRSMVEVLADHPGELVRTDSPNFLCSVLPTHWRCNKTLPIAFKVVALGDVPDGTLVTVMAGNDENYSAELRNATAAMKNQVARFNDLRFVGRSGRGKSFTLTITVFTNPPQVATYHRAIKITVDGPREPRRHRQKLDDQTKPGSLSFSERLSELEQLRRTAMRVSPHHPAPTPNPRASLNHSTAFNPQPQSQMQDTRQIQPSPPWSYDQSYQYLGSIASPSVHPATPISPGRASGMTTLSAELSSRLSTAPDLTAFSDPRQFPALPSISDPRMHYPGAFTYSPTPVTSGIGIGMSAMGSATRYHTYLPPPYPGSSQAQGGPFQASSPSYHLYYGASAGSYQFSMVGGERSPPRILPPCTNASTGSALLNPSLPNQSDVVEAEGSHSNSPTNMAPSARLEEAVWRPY
Target sequence (Q13951 whole entry, looked up): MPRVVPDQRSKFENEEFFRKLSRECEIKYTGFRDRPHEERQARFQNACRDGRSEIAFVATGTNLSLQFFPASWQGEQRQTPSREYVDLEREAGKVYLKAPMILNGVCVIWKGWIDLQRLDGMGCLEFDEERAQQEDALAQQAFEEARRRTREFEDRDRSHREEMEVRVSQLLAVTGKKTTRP
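System: Cerulean-labeled Runt domain protein | Quantity: 100 nM of each labeled protein | Schedule: 1 h compound exposure, room temperature | Detection: Fluorescence energy transfer, 422 nm excitation, 530/480 nm emission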
RanGTP-Imp inh: inhibitors of RanGTP-importin-beta interaction, primary screen, biochemical, FRET, CFP-Ran, YFP-importin-beta, homogeneous; Ran GTPase (GTP-bound) - importin-beta complex; cell-free CFP-Ran/YFP-importin-beta FRET ratio; inhibition, % (concentration not given with the values); hit rate 1.1% among 300,000;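 active means more than half of the replicate wells show a fall in the fluorescence ratio signal beyond about 16%, limit read from the data, passing the limit was not always enough; inconclusive means exactly half of the replicate wells pass the set limit; inactive means fewer than half of replicates pass the limit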;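 further: 0% = DMSO wells and 100% = Ran loaded with GDP instead of GTP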
Runt-SMMHC FRET: inhibitors of RUNX1 Runt–CBFb-SMMHC binding, primary screen, biochemical, FRET, Cerulean-Runt, Venus-CBFb-SMMHC, uHTS. inhibition, % at 20 µM. Cerulean-Runt/Venus-CBFb-SMMHC FRET ratio 530/480, 1 h. hit rate 0.74% among 220,000;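 active means mean inhibition across duplicate retests at 20 µM reaching about 50%, limit read from the data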;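 further: 0% = DMSO wells and 100% = wells with excess untagged CBFb-SMMHC; inhibitors lower the FRET ratio by blocking Runt binding to CBFb-SMMHC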
Hck-Nef inh: inhibitors of Nef-activated human Hck kinase, primary screen, biochemical, Z-Lyte FRET, 384-well, Hck-YEEI. Tyrosine-protein kinase HCK (Homo sapiens), P08631. Recombinant Hck-YEEI plus Nef, Z-Lyte FRET kinase assay. inhibition, % at 20 µM. hit rate 0.68% among 220,000;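 active means Hck-Nef kinase inhibition above about 50%, limit read from the data; inactive means inhibition below that limit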;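 further: 0% = DMSO with Hck plus Nef and 100% = Hck alone without Nef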
Hck-Nef confirm: retest of Hck:Nef kinase inhibitor hits, confirmation, biochemical, Z-Lyte FRET, 384-well, p-Tyr peptide counterscreen; AID 463188, 2010; Recombinant Hck-YEEI:Nef, Z-Lyte FRET kinase assay; shares compounds with Hck-Nef inh; calls only at 10 µM; hit rate 28% among 1,300;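 active means average inhibition of at least 50%, with Z-scores no higher than 3 in both the phospho-tyrosine peptide and fluorescence counterscreens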
Numbers without * were called inactive; i = inactive; ? = inconclusive; · = no result shown; + = active, no number.

SMILES	Runt-CBFb FRET	RanGTP-Imp inh	Runt-SMMHC FRET	Hck-Nef inh	Hck-Nef confirm
Cc1oc2c(CN(C)C)c(O)ccc2c(=O)c1-c1cscn1	0.3	?	2.2	-0.4	·
COC(=O)C1=CN(C(C)C)C=C(C(=O)OC)C1c1cccc(OC)c1	71.5*	66.2*	-15.6	60.6*	·
c1ccc(-c2nnc(SCC3CCCO3)nc2-c2ccccc2)cc1 (stereo unspecified)	-2.1	26.4*	-4.2	6.4	·
O=C1N/C(=N\N=C\c2ccc3ncccc3c2)SC1Cc1ccc(SC(F)F)cc1 (stereo unspecified)	-9.9	·	-1.7	84.5*	+
Cc1cccn2c(=O)c3cc(C#N)c(=NC(=O)c4cccs4)n(CCCOC(C)C)c3nc12	78.8*	81.0*	88.1*	105.9*	i
COc1ccccc1NS(=O)(=O)c1cccc(NC(=O)c2sc3ccccc3c2Cl)c1	0.6	1.3	-0.9	154.2*	i
CCOc1cc(/C=C2\SC(=S)N(C(C(=O)O)c3ccccc3)C2=O)ccc1O (stereo unspecified)	-47.3	-19.1	-162.3	62.7*	i
Cc1ccc(NC(=O)Cc2nnc(SCC(=O)NC3CCCC3)n2C)cc1C	·	6.0	·	·	·
COc1ccc(-c2csc(NC(=O)CSc3nc(C)nc4sc(C(=O)O)c(C)c34)n2)cc1	8.6	1.5	-5.1	95.8*	+
Fc1ccccc1-c1nc(-c2ccc(Br)o2)no1	·	2.7	·	·	·
CCn1cc(CN2CCc3c([nH]c4ccccc34)C2c2cccc(OC)c2OC)c(C)n1 (stereo unspecified)	2.0	-7.5	5.6	16.3	·
NS(=O)(=O)c1ccc(CNS(=O)(=O)c2cc(C(=O)O)ccc2Cl)cc1	1.0	-4.5	-0.6	63.2*	i
CN1CCc2c(sc(NC(=O)C3CCN(S(=O)(=O)c4cccs4)CC3)c2C(N)=O)C1	·	131.5*	·	·	·
COCCCn1c(=NC(=O)c2ccccc2)c(C#N)cc2c(=O)n3cccc(C)c3nc21	23.8	49.4*	88.1*	81.5*	i
CC1(C)CC(=O)C2=C(C1)c1c(ccc3ccccc13)NC2c1ccc(C(=O)O)cc1 (stereo unspecified)	·	-0.6	·	·	·
COc1ccc(CCNc2nc(-c3ccc(F)cc3)c(CC(=O)O)s2)cc1OC	·	3.2	·	·	·
Cc1ccc(Cl)cc1-n1c(=O)cc(N2CCN(C(=O)c3ccco3)CC2)[nH]c1=O	-0.6	32.4*	1.7	9.3	·
COc1ccc2cc(C(N)=O)c(=Nc3ccccc3)oc2c1	·	2.1	1.6	1.2	·
CC(=O)N1c2ccc(S(=O)(=O)NCC3CCC(C(=O)N4CCC(C)CC4)CC3)cc2CC1C (stereo unspecified)	·	4.0	·	·	·
Cc1ccc(S(=O)(=O)Nc2ccc(Nc3ccccc3)cc2)cc1	·	-4.1	·	·	·
COC(=O)c1cccc(Cn2c(Cl)c(/C=N/NC(=O)c3ccco3)sc2=O)c1	·	0.7	·	·	·
COc1ccc(C(=O)NCC(=O)N2CCN(C(=O)c3ccco3)CC2)cc1	·	-3.5	·	·	·
Cn1nc(-c2ccc(Cl)cc2)c2cc(C(=O)NCCCN3CCOCC3)sc21	2.4	4.4	-2.8	0.8	·
CC(Cl)C(=O)NNC(=O)CNS(=O)(=O)c1ccccc1 (stereo unspecified)	·	9.7	·	13.4	·
Cc1nccc(-c2sc(-c3cccs3)nc2C)n1	10.1	-0.6	20.9	86.1*	i
SMILES	Runt-CBFb FRET	RanGTP-Imp inh	Runt-SMMHC FRET	Hck-Nef inh	Hck-Nef confirm
COc1ccc(NC(=O)CSc2nc3c(cc2C#N)CN(C)CC3)cc1	9.5	-1.4	6.1	·	·
CCOC(=O)c1ccc2ncc(C(=O)OCC)c(Nc3ccc(N4CCOCC4)cc3)c2c1	-4.2	-2.5	0.8	72.9*	+
O=C1OC(/C=C/c2ccccc2)=NC/1=C\c1cccnc1	-1.1	-1.8	-1.9	81.9*	+
Oc1ccc(N=C/C=C/c2cccc(Br)c2)cc1-c1nc2ccccc2s1	23.4	37.8*	28.8	14.3	·
Cc1ccsc1/C=N/Nc1ncnc2nc[nH]c12	1.8	-3.4	-5.4	75.6*	+
CN(CC(=O)Nc1c(Cl)cccc1Cl)C(=O)CCNS(=O)(=O)c1ccccc1C(F)(F)F	·	2.4	·	·	·
O=C(CC1C(=O)NCCN1Cc1ccccc1C(F)(F)F)NC1CCCCCC1 (stereo unspecified)	·	-0.7	·	·	·
Cc1ccc(-c2nnc(SCC(=O)Nc3sc(C)c(C)c3C#N)n2C)cc1	-1.7	-0.2	0.9	50.2*	i
O=C(NCc1cccnc1)c1cc2ccccc2oc1=O	4.1	?	-0.6	0.3	·
CC(NC(=O)OCc1ccccc1)C(=O)Oc1cc2oc(=O)cc(-c3ccccc3)c2cc1Cl (stereo unspecified)	18.9	-5.9	60.1*	1.3	·
CCOc1ccc(CCNC(=O)c2cn(C)c3ccc(S(=O)(=O)N4CCOCC4)cc3c2=O)cc1OCC	·	-2.6	·	·	·
C/C(=N\NC(=O)c1cccc(N/N=C(\C)c2cc(O)ccc2O)c1)c1cc(O)ccc1O	5.9	?	-9.2	57.4*	i
Cc1cc2cc(C)c(NCCNC(=O)c3ccccc3Cl)nc2cc1C	-2.7	?	-5.3	-2.1	·
COCCCNc1nc2c(c(=O)n(Cc3ccc(F)cc3)c(=O)n2C)n1C	·	1.1	·	·	·
C(=N\Nc1ncnc2nc[nH]c12)/c1cccs1	0.7	-6.4	0.8	81.6*	+
COc1cccc(CN2CCNC(=O)C2CC(=O)NC2CCCCCCC2)c1 (stereo unspecified)	·	2.7	·	·	·
O=C(CSc1nc2ccccc2n1CCc1ccccc1)c1ccc(O)c(O)c1	10.2	·	2.2	189.3*	+
COc1ccc(-c2nc(N3CCOCC3)nc3n[nH]c(N)c23)cc1	-0.1	0.5	0.7	64.3*	+
CCOC(=O)c1cc2c(=O)n3ccccc3nc2n(CC(C)C)c1=NC(=O)c1ccco1	18.4	141.0*	60.5*	105.4*	i
Cc1nc(NC(=O)c2ccccc2)sc1-c1csc(Nc2ccc(C(=O)O)cc2)n1	12.0	-6.7	-5.1	92.9*	i
Cc1cc(F)ccc1S(=O)(=O)N1CCCOC1CNC(=O)C(=O)NCc1cccnc1 (stereo unspecified)	·	-5.5	·	·	·
CCS(=O)(=O)Nc1cc(-c2nc3cccnc3s2)ccc1C	3.6	2.4	-6.8	0.5	·
CCOC(=O)/C(C#N)=C1/SC(CCO)C(=O)N1c1ccccc1 (stereo unspecified)	·	-1.2	0.1	53.6*	i
COc1ccc(CCNC(=O)CSc2nnc3ccc(-c4ccccn4)nn23)cc1OC	·	-1.2	·	·	·
CC1(C)Cc2c(sc(NC(=O)C(=O)NCC3CCCO3)c2C(N)=O)CO1 (stereo unspecified)	·	3.8	·	·	·
